# ChEMBL document CHEMBL3393006, “A new iridoid, verbascoside and derivatives with inhibitory activity against Taq DNA polymerase” (Bioorg Med Chem Lett, 2015)
# Active and inactive are the calls of the source. The calls are words filed in the database; no cut-off is given here.
# Test system: Thermus aquaticus
# Test: (§1) Inhibition of Thermus aquaticus DNA polymerase by PCR analysis
# How it was run: (§2)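 Taq DNA polymerase (2.5 U) run in PCR mix of 40 mM Tris-acetate pH 8.3, 15 mM MgCl2, […], 2.5 mM each dNTP. Compounds were dissolved in DMSO and tested at varying concentrations, with 1:2 serial dilutions. Cycling was 35 cycles: 95 °C 1 min, 56 °C annealing, 72 °C 90 s. Read-out was densitometry of ethidium bromide-stained agarose gel bands. IC50 was interpolated from plots of activity versus inhibitor concentration.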
row,inhibition,Compound
1,inactive,O=C(OC[C@H]1O[C@@H](O[C@@H]2OC=C[C@H]3[C@@H](OC(=O)c4ccccc4)[C@@H]4O[C@]4(COC(=O)c4ccccc4)[C@@H]23)[C@H](O)[C@@H](OC(=O)c2ccccc2)[C@@H]1OC(=O)c1ccccc1)c1ccccc1
2,inactive,CC(C)(C)[Si](OC[C@H]1O[C@@H](O[C@@H]2OC=C[C@H]3[C@@H](O[Si](c4ccccc4)(c4ccccc4)C(C)(C)C)[C@@H]4O[C@]4(CO[Si](c4ccccc4)(c4ccccc4)C(C)(C)C)[C@@H]23)[C@H](O)[C@@H](O[Si](c2ccccc2)(c2ccccc2)C(C)(C)C)[C@@H]1O)(c1ccccc1)c1ccccc1
3,inactive,CC(C)(C)[Si](OC[C@H]1O[C@@H](O[C@@H]2OC=C[C@H]3[C@@H](O[Si](c4ccccc4)(c4ccccc4)C(C)(C)C)[C@@H]4O[C@]4(CO[Si](c4ccccc4)(c4ccccc4)C(C)(C)C)[C@@H]23)[C@H](O)[C@@H](O)[C@@H]1O)(c1ccccc1)c1ccccc1
4,inactive,CC(=O)OC[C@]12O[C@H]1[C@H](O)[C@@H]1C=CO[C@@H](O[C@@H]3O[C@H](CO)[C@@H](O)[C@H](O)[C@H]3O)[C@@H]12
5,inactive,CC(=O)OC[C@H]1O[C@@H](O[C@@H]2OC=C[C@H]3[C@@H](OC(C)=O)[C@@H]4O[C@]4(COC(C)=O)[C@@H]23)[C@H](OC(C)=O)[C@@H](OC(C)=O)[C@@H]1OC(C)=O
6,inactive,CC(=O)OC[C@H]1O[C@@H](O[C@@H]2OC=C[C@H]3[C@@H](OC(C)=O)[C@@H]4O[C@]4(COC(C)=O)[C@@H]23)[C@H](O)[C@@H](O)[C@@H]1O

# Target: not listed separately
# Test: as §1
# How it was run: as §2
row,IC50,Compound
1,21.6 µM,"OCC1O[C@@H](O[C@@H]2OC=C[C@H]3[C@@H](O)[C@@H]4O[C@]4(CO)[C@@H]23)C(O)C(O)[C@@H]1O (single isomer, unassigned)"
2,5.57 µM,CC(C)(C)[Si](C)(C)OC[C@H]1O[C@@H](O[C@@H]2OC=C[C@H]3[C@@H](O[Si](C)(C)C(C)(C)C)[C@@H]4O[C@]4(CO[Si](C)(C)C(C)(C)C)[C@@H]23)[C@H](O)[C@@H](O)[C@@H]1O
3,78.1 µM,CC(C)(C)[Si](C)(C)OC[C@]12O[C@H]1[C@H](O[Si](C)(C)C(C)(C)C)[C@@H]1C=CO[C@@H](O[C@@H]3O[C@H](CO)[C@@H](O)[C@H](O)[C@H]3O)[C@@H]12
